Experiment [1] relates to Human immunodeficiency virus 1. The experiment can be described thus: (§1) Effective antiviral dose required to block the spread of HIV-1D34 infection in human peripheral blood mononuclear cells. The conditions noted are these: read-out: ED50 (the source's name). It counts as functional. A digest of the protocol:
(§2)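 PBMC (1 × 10^6 cells) infected with HIV-1 D34 inoculum containing 1 ng p24, cultured at 37 °C in 5% CO2. Replication read as supernatant p24 at day 4. ED50 = 50% effective antiviral dose, estimated in some cases.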

Experiment [2] relates to MT2. The experiment can be described thus: Tested for the drug concentration required to decrease HIV-1IIIb infected MT-2 cell viability compared to uninfected controls. It counts as functional. Particulars: Homo sapiens. A digest of the protocol: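 MT-2 cells with HIV-1 IIIb (MOI 0.001), 4-day culture. Viability by trypan blue exclusion. CC50 is the concentration lowering viability relative to uninfected controls; mostly estimated.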

Experiment [3] concerns MT2. Put plainly: Effective antiviral dose required to block the spread of HIV-1 IIIb infection in MT-2 cells by monitoring the formation of syncytia. It counts as functional. The conditions noted are these: Homo sapiens, read-out: ED50 (the source's name). The procedure, abridged:
(§3)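 MT-2 cells infected with HIV-1 IIIb at MOI 0.001, held at 37 °C in 5% CO2. Syncytium formation scored 4 days post-infection, at peak cytopathic effect. ED50 is the dose giving 50% reduction in syncytia; some values were estimated, and ">" means 50% was not reached at the top concentration.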

Experiment [4] has as its target Human immunodeficiency virus type 1 reverse transcriptase (Human immunodeficiency virus 1) (UniProt Q72547). Put plainly: In vitro inhibitory activity against HIV-1 reverse transcriptase at 100 uM. A digest of the protocol: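 Recombinant HIV-1 RT (p51/p66 heterodimer, 90–95% pure, 0.0274 μM) with poly(rA) 10 μg/mL and (dT)10 primer 5 μg/mL; 8 μM α-35S-dTTP, 50 mM Tris-HCl pH 8.3, 10 mM MgCl2, 60 mM NaCl, 20 mM DTT, 0.05% NP-40. 37 °C, 15 min; TCA-precipitated label counted on filters. Percent inhibition at 100 μM, mean of at least two determinations.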

A short description of experiment [5]: Selective index is the ratio of inhibitory concentrations of cellular DNA polymerase alpha to HIV-1 reverse transcriptase. The procedure, abridged: (§4)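 Index = IC50 for cellular DNA polymerase α or δ divided by IC50 for HIV-1 RT. RT IC50 measured with recombinant RT and poly(rA):oligo(dT)10 template:primer.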
A short description of experiment [6]: Selective index is the ratio of inhibitory concentrations of cellular DNA polymerase delta to HIV-1 reverse transcriptase. The procedure, abridged: as §4
Experiment [7] relates to MT2. Put plainly: Effective antiviral dose required to block the spread of HIV-1 IIIb infection in MT-2 cells by monitoring the formation of syncytia. It counts as functional. The conditions noted are these: Homo sapiens, read-out: ED50 (the source's name). The procedure, abridged: as §3
The nature of experiment [8]: Tested for the drug concentration required to decrease […] infected human peripheral blood mononuclear cell viability compared to uninfected controls. It counts as functional. A digest of the protocol:
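Uninfected and HIV-1 D34-infected PBMC at 37 °C, 5% CO2. Viability taken from mitogen-stimulated cell proliferation. CC50 is the concentration lowering viability relative to uninfected controls; mostly estimated.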

A short description of experiment [9]: as §1. It counts as functional. Particulars: read-out: ED50 (the source's name). The procedure, abridged: as §2

Structures are written as SMILES.

A word on the CC50: it is the concentration at which the toxic effect on the cells reaches its halfway point. By inhibition is commonly meant the share of the control response that was lost under treatment. High values mean strong suppression, low ones little suppression.

Consider `CCNc1cccnc1N1CCN(C(=O)c2cc3cc(F)ccc3[nH]2)CC1`, for which the results for the EC50 (in experiment [1]; in the experiment on MT2 [3]) were 1 nM and less than 300 nM, respectively. The CC50 with MT2 [2] is greater than 27000 nM. In experiment [4], the inhibition was 93%. In addition, the Selectivity index in experiment [5] is 220; in experiment [6], 1670.

On to `COc1ccc2[nH]c(C(=O)N3CCN(c4ncccc4NC(C)(C)C)CC3)cc2c1`, for which the EC50 in [1] came out at 10 nM; in the experiment on MT2 [3] it was 220 nM. In the experiment with MT2 [2], this molecule returned a CC50 greater than 22000 nM. The molecule also displayed an inhibition in experiment [4] of 86%. Also, the Selectivity index in experiment [5] and in [6] was greater than 83 in each case.

Turning to `CCNc1cccnc1N1CCN(C(=O)c2cc3cc(OC)ccc3[nH]2)CC1.CS(=O)(=O)O` [ATEVIRDINE SULPHATE], the EC50 in experiment [1] was 1 nM; in the experiment with MT2 [3], less than 200 nM. Besides, the CC50 with MT2 [2] was greater than 20000 nM. This molecule also had an inhibition in [4] of 92%. The Selectivity index was 200 in experiment [5] and 1500 in [6].

As to `COc1ccc2[nH]c(C(=O)N3CCN(c4ncccc4NC(C)C)CC3)cc2c1`, the EC50 in experiment [1] was determined as 1 nM; in the experiment on MT2 [3], 300 nM. Further, in the experiment on MT2 [2], the CC50 is greater than 25000 nM. In experiment [4], this molecule gave an inhibition of 97%. The figures for the Selectivity index in [5] and in experiment [6] were 1500 and 8000, respectively.

In the case of `CCNc1cccnc1N1CCN(Cc2cc(C)c(OC)c(C)c2)CC1`, the figures for the EC50 (in [1]; in the experiment with MT2 [7]) were 1000 nM and 2000 nM, respectively. Further, the values for the CC50 (in the experiment on MT2 [2]; in experiment [8]) were 15000 nM and greater than 10000 nM, respectively. In [4], this molecule yielded an inhibition of 73%. The Selectivity index in experiment [5] was 30; in experiment [6], greater than 60.

Regarding `CC(C)Nc1cccnc1N1CCN(C(=O)c2cc3ccccc3[nH]2)CC1`, the results for the EC50 (in experiment [1]; in the experiment on MT2 [3]) were 1 nM and 300 nM, respectively. Also, the CC50 with MT2 [2] was greater than 27000 nM; in [8] it was greater than 10000 nM. The same molecule came in with an inhibition in experiment [4] of 96%. The Selectivity index is 1100 in experiment [5] and 10000 in [6].

As to `Cc1cn([C@H]2C[C@H](N=[N+]=[N-])[C@@H](CO)O2)c(=O)[nH]c1=O` [ZIDOVUDINE], the EC50 in experiment [1] is 1 nM; in the experiment with MT2 [3], 70 nM. Moreover, the results for the CC50 (with MT2 [2]; in experiment [8]) were 123000 nM and 10000 nM, respectively.

With `CC(C)Nc1cccnc1N1CCN(C(=O)c2cc3cc(F)ccc3[nH]2)CC1`, the values for the EC50 (in experiment [1]; with MT2 [3]) were 3 nM and 300 nM, respectively. The CC50 with MT2 [2] was greater than 26000 nM. This molecule showed an inhibition in [4] of 96%. The values for the Selectivity index in experiment [5] and in [6] were 810 and 10000, respectively.

As to `CC(C)(C)Nc1cccnc1N1CCN(C(=O)c2cc3ccccc3[nH]2)CC1`, the EC50 in [1] was 10 nM; in the experiment on MT2 [3], 200 nM. Moreover, the CC50 with MT2 [2] was greater than 2400 nM; in [8], 10000 nM. This molecule had an inhibition in [4] of 89%. Also, the Selectivity index in experiment [5] was 225; in experiment [6], 2500.

With `CC(C)(C)Nc1cccnc1N1CCN(C(=O)c2cc3cc(F)ccc3[nH]2)CC1`, the EC50 in [1] stood at 10 nM; with MT2 [3], 230 nM. The molecule also registered a CC50 with MT2 [2] greater than 23000 nM. In addition, in experiment [4], the inhibition is 89%. Besides, the Selectivity index in experiment [5] came out at 233; in [6], 1670.

As to `CCNc1ccccc1N1CCN(C(=O)c2cc(C)c(OC)c(C)c2)CC1`, the EC50 in experiment [9] is greater than 1000 nM. In experiment [8], this molecule registered a CC50 of roughly 10000 nM. Also, in [4], the inhibition is 21%.

As for `CCNc1cccnc1N1CCN(C(=O)c2cc3ccccc3[nH]2)CC1`, the results for the EC50 (in experiment [1]; with MT2 [3]) were 10 nM and 300 nM, respectively. Also, the CC50 with MT2 [2] was greater than 30000 nM; in [8] it was greater than 10000 nM. The Selectivity index in [5] was determined as 1500; in [6], 2800.

These data come from ChEMBL document CHEMBL1127691, “Discovery, synthesis, and bioactivity of bis(heteroaryl)piperazines. 1. A novel class of non-nucleoside HIV-1 reverse transcriptase inhibitors” (J Med Chem, 1994).
